Results collected from several papers.
Compare with care: the assays were run in different laboratories.
MC1R: Melanocyte-stimulating hormone receptor (MC1R, Homo sapiens, UniProt Q01726)
ADORA3: Adenosine receptor A3 (ADORA3, Homo sapiens, UniProt P0DMS8)
Liver carboxylesterase: Liver carboxylesterase (Sus scrofa, UniProt Q29550)
DRD2: D(2) dopamine receptor (DRD2, Homo sapiens, UniProt P14416)

Compound | target | assay | conditions | Ki
CC[C@H](C)[C@H](NC(=O)CN)C(=O)N[C@H](C(=O)N[C@@H](CC(N)=O)C(=O)N[C@H](C(=O)N[C@@H](CC(C)C)C(=O)N[C@@H](CCC(N)=O)C(=O)N[C@@H](CCCCN)C(=O)N[C@@H](Cc1ccc(O)cc1)C(=O)N[C@@H](Cc1ccc(O)cc1)C(=O)N[C@@H](CO)C(=O)N[C@@H](CCCNC(=N)N)C(=O)N[C@H](C(=O)N[C@@H](CCCNC(=N)N)C(=O)NCC(=O)NCC(=O)N[C@@H](CCCNC(=N)N)C(=O)N[C@@H](CO)C(=O)N[C@@H](C)C(=O)N[C@H](C(=O)N[C@@H](CC(C)C)C(=O)N[C@@H](CO)C(=O)N[C@H]1CSSC[C@@H](C(=O)N[C@@H](CCCNC(=N)N)C(=O)N[C@@H](CCCNC(=N)N)C(=O)N[C@@H](CCCCN)C(=O)N[C@@H](CCCCN)C(N)=O)NC(=O)[C@H](CO)NC(=O)[C@H](CCCCN)NC(=O)[C@H](CCCNC(=N)N)NC(=O)CNC(=O)[C@H](CCCNC(=N)N)NC(=O)[C@H]([C@@H](C)O)NC(=O)[C@H](CO)NC(=O)[C@H](CO)NC(=O)[C@H](CCCCN)NC(=O)CNC(=O)[C@H]([C@@H](C)CC)NC(=O)[C@H](CCC(N)=O)NC(=O)[C@H](CCC(=O)O)NC(=O)[C@H](CCC(=O)O)NC(=O)[C@H](CCCCN)NC(=O)[C@@H]2CCCN2C(=O)[C@H](CC(C)C)NC1=O)C(C)C)C(C)C)[C@@H](C)O)[C@@H](C)CC | MC1R | ligand displacement in cells | – | 0.198 µM
CC(C)CC(C)N1CCCn2c1nc1c2c(=O)n(C)c(=O)n1C (stereo not shown) | ADORA3 | ligand displacement, radioligand | cell membranes | > 10 µM
CCCCC[C@H](O)/C=C/[C@H]1[C@H](O)CC(=O)[C@@H]1C/C=C\CCCC(=O)O | Liver carboxylesterase | enzyme activity, inhibitor, HPLC | pH 7.4 | > 28 µM
C=CCN1CCCn2c1nc1c2c(=O)n(C)c(=O)n1C | ADORA3 | ligand displacement, radioligand | cell membranes | > 10 µM
C#CCNc1nc(Cl)nc2c1ncn2[C@H]1[C@H](O)[C@H](O)[C@]2(C(=O)NC)C[C@H]12 | ADORA3 | ligand displacement, radioligand | cell membranes | 0.0015 µM
CC/C=C\C/C=C\C/C=C\C/C=C\C/C=C\C/C=C\CCC(=O)O | Liver carboxylesterase | enzyme activity, inhibitor, HPLC | pH 7.4 | 3.7 µM
CCCCN1CCCn2c1nc1c2c(=O)n(C)c(=O)n1C | ADORA3 | ligand displacement, radioligand | cell membranes | > 10 µM
CCn1c(-c2nc3cc(C(=O)N4CCC[C@@H](N)C4)cc(OC)c3n2C)cc2cccnc21 | Protein-arginine deiminase type-2 (PADI2, Homo sapiens, UniProt Q9Y2J8) | enzyme activity, inhibitor | – | 1580 µM
Oc1ccc(CCC2=NCCN2CCc2ccccc2)cc1 | DRD2 | ligand displacement, radioligand | – | 0.794 µM
C=CN1CCCn2c1nc1c2c(=O)n(C)c(=O)n1C | ADORA3 | ligand displacement, radioligand | cell membranes | > 10 µM
CCNC(=O)[C@H]1O[C@@H](n2cnc3c(N)nc(NN=C[C@H]4CCC=CO4)nc32)[C@H](O)[C@@H]1O | ADORA3 | ligand displacement, radioligand | – | 0.00451 µM
CCCCN1CCC(COC(=O)c2ccc(N)c(OCF)c2)CC1 | 5-hydroxytryptamine receptor 1E (HTR1E, Homo sapiens, UniProt P28566) | cell-free assay, radioligand | – | > 10 µM
CCCC[C@H](NC(=O)[C@H](CO)NC(=O)[C@H](Cc1ccc(O)cc1)NC(=O)[C@H](CO)NC(C)=O)C(=O)N[C@@H](CCC(=O)O)C(=O)N[C@@H](Cc1c[nH]cn1)C(=O)N[C@@H](C)C(=O)N[C@@H](CCCNC(=N)N)C(=O)N[C@@H](Cc1c[nH]c2ccccc12)C(=O)NCC(=O)N[C@@H](CCCCN)C(=O)N1CCC[C@H]1C(=O)N[C@H](C(=O)NCC(=O)N[C@@H](CCCCN)C(=O)N[C@@H](CCCCN)C(=O)N[C@@H](CCCNC(=N)N)C(N)=O)C(C)C | MC1R | ligand displacement in cells, radioligand | – | 0.0378 µM
CCCCC[C@H](O)/C=C/[C@H]1C=CC(=O)[C@@H]1C/C=C\CCCC(=O)O | Liver carboxylesterase | enzyme activity, inhibitor, HPLC | pH 7.4 | 12 µM
COc1ccc2c(c1)C(=O)N(CCN1CCN(c3ccccc3OC)CC1)C2 | DRD2 | ligand displacement, radioligand | – | 1.65 µM
CCN1CCCn2c1nc1c2c(=O)n(C)c(=O)n1C | ADORA3 | ligand displacement, radioligand | cell membranes | > 10 µM
COC(=O)[C@H](CSC/C=C(\C)CC/C=C(\C)CCC=C(C)C)NC(=O)c1ccc(-c2ccccc2)cc1 | Liver carboxylesterase | enzyme activity, inhibitor, HPLC | – | 190 µM
CC(C)N1CCCn2c1nc1c2c(=O)n(C)c(=O)n1C | ADORA3 | ligand displacement, radioligand | cell membranes | > 10 µM
NCCCC[C@H](NC(=O)[C@@H]1CCCN1C(=O)[C@@H]1CSSC[C@H](NC(=O)CNC(=O)CNC(=O)CN)C(=O)N[C@@H](Cc2ccc(O)cc2)C(=O)N[C@@H](Cc2ccccc2)C(=O)N[C@@H](CCC(N)=O)C(=O)N[C@@H](CC(N)=O)C(=O)N1)C(=O)NCC(N)=O | Vasopressin V2 receptor (AVPR2, Homo sapiens, UniProt P30518) | ligand displacement, radioligand | cell membranes | 6.9 µM
